Source: ChEMBL document CHEMBL1153878, “Hansch analysis of veratric acid derivatives as antimicrobial agents” (2009)
In brackets after ≈: the same amount, converted by molar mass. Several values for one entry are separate records, joined by “and”; a condition that tells them apart may be missing. Equal values may be shown once.

Assays:
Format in all cases: functional
Staphylococcus aureus = assay: Antibacterial activity against Staphylococcus aureus MTCC 1430 by serial dilution method; parameters: -logMIC: scale not given here
Procedure, shortened: (§1)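 Tube serial dilution in 1 ml sterile double strength nutrient broth I.P., test range […] per ml. Inoculum: […] of a saline suspension at 10⁵ cfu/ml from a fresh 24-h culture, grown in double strength nutrient broth at 37 ± 1 °C. […] Exact MIC refined by further dilution of the stock.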

Bacillus subtilis = assay: Antibacterial activity against Bacillus subtilis MTCC 2423 by serial dilution method; parameters: -logMIC: unit not given here; procedure, shortened: as §1
Escherichia coli = assay: Antibacterial activity against Escherichia coli MTCC 739 by serial dilution method; parameters: -logMIC: scale not given here; procedure, shortened: as §1
Candida albicans = assay: Antifungal activity against Candida albicans MTCC 227 by serial dilution method; parameters: -logMIC: unit not given here
Aspergillus niger = assay: Antifungal activity against Aspergillus niger MTCC 2425 by serial dilution method; parameters: -logMIC: scale not given here
[1] = Staphylococcus aureus, MTCC 1430, read-out: MIC
[2] = Bacillus subtilis, MTCC 2423, read-out: MIC
[3] = Escherichia coli, MTCC 739, read-out: MIC
[4] = Candida albicans, MTCC 227, read-out: MIC
[5] = Aspergillus niger, MTCC 2425, read-out: MIC

Structure (SMILES) | -logMIC (Staphylococcus aureus) | MIC (Staphylococcus aureus; [1]) | -logMIC (Bacillus subtilis) | MIC (Bacillus subtilis; [2]) | -logMIC (Escherichia coli) | MIC (Escherichia coli; [3]) | -logMIC (Candida albicans) | MIC (Candida albicans; [4]) | -logMIC (Aspergillus niger) | MIC (Aspergillus niger; [5]) | MIC (Staphylococcus aureus) | MIC (Bacillus subtilis) | MIC (Escherichia coli) | MIC (Candida albicans) | MIC (Aspergillus niger)
COc1ccc(C(=O)OCCC(C)C)cc1OC | 1.1 | 20 µg/mL (≈ 79.3 µM) | 1.31 | 12.5 µg/mL (≈ 49.5 µM) | 1.2 | 16 µg/mL (≈ 63.4 µM) | 1.2 | 16 µg/mL (≈ 63.4 µM) | 1.3 | 12.5 µg/mL (≈ 49.5 µM) |  |  |  |  | 
CCCOC(=O)c1ccc(OC)c(OC)c1 | 0.98 | 24 µg/mL (≈ 107 µM) | 1.2 | 14 µg/mL (≈ 62.4 µM) | 1.25 | 12.5 µg/mL (≈ 55.7 µM) | 1.1 | 18 µg/mL (≈ 80.3 µM) | 1.2 | 14 µg/mL (≈ 62.4 µM) |  |  |  |  | 
CCCCOC(=O)c1ccc(OC)c(OC)c1 | 1.1 | 19 µg/mL (≈ 79.7 µM) | 1.2 | 15 µg/mL (≈ 63 µM) | 1.1 | 19 µg/mL (≈ 79.7 µM) | 1.2 | 15 µg/mL (≈ 63 µM) | 1.15 | 17 µg/mL (≈ 71.3 µM) |  |  |  |  | 
C=CCOC(=O)c1ccc(OC)c(OC)c1 | 1 | 22 µg/mL (≈ 99 µM) | 1.25 | 12.5 µg/mL (≈ 56.2 µM) | 1.1 | 18 µg/mL (≈ 81 µM) | 1.1 | 18 µg/mL (≈ 81 µM) | 1.2 | 14 µg/mL (≈ 63 µM) |  |  |  |  | 
CNC(=O)c1ccc(OC)c(OC)c1 | 0.95 | 22 µg/mL (≈ 113 µM) | 1.18 | 13 µg/mL (≈ 66.6 µM) | 1.05 | 17 µg/mL (≈ 87.1 µM) | 1.28 | 13 µg/mL (≈ 66.6 µM) | 1.18 | 12.5 µg/mL (≈ 64 µM) |  |  |  |  | 
COc1ccc(C(=O)Nc2ccc(C)cc2)cc1OC | 1.15 | 18.5 µg/mL (≈ 68.2 µM) | 1.31 | 13 µg/mL (≈ 47.9 µM) | 1.2 | 17 µg/mL (≈ 62.7 µM) | 1.32 | 13 µg/mL (≈ 47.9 µM) | 1.35 | 12.5 µg/mL (≈ 46.1 µM) |  |  |  |  | 
COc1ccc(C(=O)Nc2ccc(Cl)cc2)cc1OC | 1.19 | 19 µg/mL (≈ 65.1 µM) | 1.28 | 15 µg/mL (≈ 51.4 µM) | 1.39 | 12 µg/mL (≈ 41.1 µM) | 1.34 | 13.5 µg/mL (≈ 46.3 µM) | 1.3 | 14.5 µg/mL (≈ 49.7 µM) |  |  |  |  | 
COc1ccc(C(=O)Nc2ccc(Br)cc2)cc1OC | 1.25 | 19 µg/mL (≈ 56.5 µM) | 1.4 | 13 µg/mL (≈ 38.7 µM) | 1.25 | 19 µg/mL (≈ 56.5 µM) | 1.34 | 15 µg/mL (≈ 44.6 µM) | 1.44 | 12.5 µg/mL (≈ 37.2 µM) |  |  |  |  | 
COc1ccc(C(=O)Nc2cccc([N+](=O)[O-])c2)cc1OC | 1.22 | 18 µg/mL (≈ 59.5 µM) | 1.46 | 10.5 µg/mL (≈ 34.7 µM) | 1.36 | 13 µg/mL (≈ 43 µM) | 1.27 | 16 µg/mL (≈ 52.9 µM) | 1.36 | 13 µg/mL (≈ 43 µM) |  |  |  |  | 
CCCCCCOC(=O)c1ccc(OC)c(OC)c1 | 1.2 | 16.5 µg/mL (≈ 62 µM) | 1.33 | 12.5 µg/mL (≈ 46.9 µM) | 1.22 | 16 µg/mL (≈ 60.1 µM) | 1.3 | 13 µg/mL (≈ 48.8 µM) | 1.28 | 14 µg/mL (≈ 52.6 µM) |  |  |  |  | 
CCCCCOC(=O)c1ccc(OC)c(OC)c1 | 1.1 | 20 µg/mL (≈ 79.3 µM) | 1.31 | 12.5 µg/mL (≈ 49.5 µM) | 1.1 | 20 µg/mL (≈ 79.3 µM) | 1.1 | 20 µg/mL (≈ 79.3 µM) | 1.1 | 20 µg/mL (≈ 79.3 µM) |  |  |  |  | 
COc1ccc(C(=O)Nc2ccccc2C)cc1OC | 1.2 | 17 µg/mL (≈ 62.7 µM) | 1.26 | 15 µg/mL (≈ 55.3 µM) | 1.16 | 18.5 µg/mL (≈ 68.2 µM) | 1.31 | 13 µg/mL (≈ 47.9 µM) | 1.4 | 11 µg/mL (≈ 40.5 µM) |  |  |  |  | 
COc1ccc(C(=O)OCC(C)C)cc1OC | 1.08 and 1.1 | 20 µg/mL (≈ 83.9 µM) | 1.23 and 1.17 | 14 µg/mL (≈ 58.8 µM) | 1.17 and 1.1 | 16 µg/mL (≈ 67.1 µM) | 1.25 and 1.34 | 13.5 µg/mL (≈ 56.7 µM) | 1.28 and 1.17 | 12.5 µg/mL (≈ 52.5 µM) | 19 µg/mL (≈ 79.7 µM) | 16 µg/mL (≈ 67.1 µM) | 19 µg/mL (≈ 79.7 µM) | 11 µg/mL (≈ 46.2 µM) | 16 µg/mL (≈ 67.1 µM)
COc1ccc(C(=O)N2CCCCC2)cc1OC | 1.15 | 17.5 µg/mL (≈ 70.2 µM) | 1.33 | 12 µg/mL (≈ 48.1 µM) | 1.1 | 20 µg/mL (≈ 80.2 µM) | 1.25 | 14 µg/mL (≈ 56.2 µM) | 1.28 | 13 µg/mL (≈ 52.1 µM) |  |  |  |  | 
COc1ccc(C(=O)OCc2ccccc2)cc1OC | 1.1 | 21.5 µg/mL (≈ 79 µM) | 1.34 | 12.5 µg/mL (≈ 45.9 µM) | 1.18 | 18 µg/mL (≈ 66.1 µM) | 1.3 | 13.5 µg/mL (≈ 49.6 µM) | 1.29 | 14 µg/mL (≈ 51.4 µM) |  |  |  |  | 
